Laboratory results: ChEMBL document CHEMBL1137162, “The development of novel inhibitors of tumor necrosis factor-alpha (TNF-alpha) production based on substituted [5,5]-bicyclic pyrazolones” (Bioorg Med Chem Lett, 2004)
pIC50: −log10 of the molar value.

These compounds were tested on THP-1 (assay: inhibitory potency against human Tumor necrosis factor, alpha production in THP-1cells).
Assay type: functional, cell-based
In short: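 Human monocytic THP-1 cells (2.0 × 10^5/well), duplicate cultures, preincubated 15 min with or without inhibitor over a concentration range, then stimulated with LPS (2 μg/mL). TNF-α released measured by ELISA 4 h after stimulation; cell viability after the 4 h incubation checked by MTS assay.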

Question: With `Cc1ccccc1CNc1nccc(-c2c(-c3ccc(F)cc3)c(=O)n3n2CC2(C3)OCCO2)n1` as the compound, how does the pIC50 read?
Answer: Its pIC50 is 7.72.

Question: With `O=c1c(-c2ccc(F)cc2)c(-c2ccnc(NCc3ccccc3C(F)(F)F)n2)n2n1CC1(C2)OCCO1` as the compound, how does the pIC50 read?
Answer: Its pIC50 is 7.77.

Question: How did the pIC50 turn out when `O=c1c(-c2ccc(F)cc2)c(-c2ccnc(Oc3ccccc3)n2)n2n1CC(N1CCCC1)C2` (stereo not drawn) was run?
Answer: Its pIC50 is 6.49.

Question: With `COC[C@H](C)Nc1nccc(-c2c(-c3ccc(F)cc3)c(=O)n3n2CC2(C3)OCCO2)n1` as the compound, how does the pIC50 read?
Answer: The pIC50 was 7.44.

Question: How did the pIC50 turn out when `CN(C)C1Cn2c(-c3ccnc(Oc4ccccc4)n3)c(-c3ccc(F)cc3)c(=O)n2C1` (stereo not drawn) was run?
Answer: Its pIC50 is 6.75.

Question: With `O=c1c(-c2ccc(F)cc2)c(-c2ccnc(NCc3cccc(C(F)(F)F)c3)n2)n2n1CC1(C2)OCCO1` as the compound, how does the pIC50 read?
Answer: The pIC50 was 6.71.

Question: How did the pIC50 turn out when `C[C@@H](Nc1nccc(-c2c(-c3ccc(F)cc3)c(=O)n3n2CC(O)C3)n1)c1ccccc1` (stereo partly drawn) was run?
Answer: Its pIC50 is 8.30.

Question: With `O=c1c(-c2ccc(F)cc2)c(-c2ccnc(NCc3ccccc3)n2)n2n1CC1(C2)OCCO1` as the compound, how does the pIC50 read?
Answer: The pIC50 was 7.96.

Question: With `O=c1c(-c2ccc(F)cc2)c(-c2ccnc(Oc3ccccc3)n2)n2n1CC(N1CCOCC1)C2` (stereo not drawn) as the compound, how does the pIC50 read?
Answer: Its pIC50 is 6.50.

Question: `O=c1c(-c2ccc(F)cc2)c(-c2ccnc(NCc3ccccc3)n2)n2n1CC1(C2)OCCCO1` was tested. Which pIC50 did it give?
Answer: The pIC50 was 7.51.

Question: How did the pIC50 turn out when `O=c1c(-c2ccc(F)cc2)c(-c2ccnc(NCc3ccc(F)cc3)n2)n2n1CC1(C2)OCCCO1` was run?
Answer: The pIC50 was 6.20.

Question: With `O=c1c(-c2ccc(F)cc2)c(-c2ccnc(Oc3ccccc3)n2)n2n1CC1(C2)OCCO1` as the compound, how does the pIC50 read?
Answer: The pIC50 was 7.42.

Question: How did the pIC50 turn out when `C[C@H](Nc1nccc(-c2c(-c3ccc(F)cc3)c(=O)n3n2CC2(C3)OCCO2)n1)c1ccccc1` was run?
Answer: Its pIC50 is 8.70.

Question: With `O=c1c(-c2ccc(F)cc2)c(-c2ccnc(NCc3ccc(C(F)(F)F)cc3)n2)n2n1CC1(C2)OCCO1` as the compound, how does the pIC50 read?
Answer: The pIC50 was 6.00.

Question: `O=c1c(-c2ccc(F)cc2)c(-c2ccnc(NCc3ccncc3)n2)n2n1CC1(C2)OCCO1` was tested. Which pIC50 did it give?
Answer: Its pIC50 is 6.00.

Question: With `O=c1c(-c2ccc(F)cc2)c(-c2ccnc(Oc3ccccc3)n2)n2n1CC(N1CCNCC1)C2` (stereo not drawn) as the compound, how does the pIC50 read?
Answer: The pIC50 was 6.30.

Question: How did the pIC50 turn out when `COC[C@H](C)Nc1nccc(-c2c(-c3ccc(F)cc3)c(=O)n3n2CC2(C3)OCCCO2)n1` was run?
Answer: The pIC50 was 7.44.

Question: With `O=c1c(-c2ccc(F)cc2)c(-c2ccnc(NCc3cccnc3)n2)n2n1CC1(C2)OCCO1` as the compound, how does the pIC50 read?
Answer: Its pIC50 is 6.37.

Question: With `Nc1ccc(CNc2nccc(-c3c(-c4ccc(F)cc4)c(=O)n4n3CC3(C4)OCCO3)n2)cc1` as the compound, how does the pIC50 read?
Answer: The pIC50 was 6.79.

Question: How did the pIC50 turn out when `O=c1c(-c2ccc(F)cc2)c(-c2ccnc(NCc3cccc(F)c3)n2)n2n1CC1(C2)OCCO1` was run?
Answer: The pIC50 was 7.89.

Question: How did the pIC50 turn out when `O=c1c(-c2ccc(F)cc2)c(-c2ccnc(NCc3ccc(F)cc3)n2)n2n1CC1(C2)OCCO1` was run?
Answer: Its pIC50 is 6.54.

Question: How did the pIC50 turn out when `COC(=O)OC1Cn2c(-c3ccnc(Oc4ccccc4)n3)c(-c3ccc(F)cc3)c(=O)n2C1` (stereo not drawn) was run?
Answer: The pIC50 was 6.74.

Question: With `Cc1cccc(CNc2nccc(-c3c(-c4ccc(F)cc4)c(=O)n4n3CC3(C4)OCCO3)n2)c1` as the compound, how does the pIC50 read?
Answer: The pIC50 was 7.40.

Question: How did the pIC50 turn out when `Nc1ccccc1CNc1nccc(-c2c(-c3ccc(F)cc3)c(=O)n3n2CC2(C3)OCCO2)n1` was run?
Answer: The pIC50 was 7.00.

Question: With `C[C@H](Nc1nccc(-c2c(-c3ccc(F)cc3)c(=O)n3n2CC2(C3)OCCCO2)n1)c1ccccc1` as the compound, how does the pIC50 read?
Answer: The pIC50 was 7.92.

Question: `Cc1ccc(CNc2nccc(-c3c(-c4ccc(F)cc4)c(=O)n4n3CC3(C4)OCCO3)n2)cc1` was tested. Which pIC50 did it give?
Answer: The pIC50 was 6.53.

Question: How did the pIC50 turn out when `O=c1c(-c2ccc(F)cc2)c(-c2ccnc(Oc3ccccc3)n2)n2n1CC(N1CCCCC1)C2` (stereo not drawn) was run?
Answer: The pIC50 was 6.53.

Question: How did the pIC50 turn out when `O=c1c(-c2ccc(F)cc2)c(-c2ccnc(NCc3ccccc3F)n2)n2n1CC1(C2)OCCO1` was run?
Answer: The pIC50 was 8.10.

Question: How did the pIC50 turn out when `O=c1c(-c2ccc(F)cc2)c(-c2ccnc(NCc3ccccn3)n2)n2n1CC1(C2)OCCO1` was run?
Answer: The pIC50 was 6.83.

Question: How did the pIC50 turn out when `C[C@H](Nc1nccc(-c2c(-c3ccc(F)cc3)c(=O)n3n2CC2(C3)OCCO2)n1)C(C)(C)O` was run?
Answer: Its pIC50 is 8.05.

Question: `O=c1c(-c2ccc(F)cc2)c(-c2ccnc(Oc3ccccc3)n2)n2n1CC1(C2)OCCCO1` was tested. Which pIC50 did it give?
Answer: Its pIC50 is 7.16.

Question: `COC[C@H](C)Nc1nccc(-c2c(-c3ccc(F)cc3)c(=O)n3n2CC(OC)C3)n1` (stereo partly drawn) was tested. Which pIC50 did it give?
Answer: The pIC50 was 7.89.

Question: How did the pIC50 turn out when `COCC(C)Nc1nccc(-c2c(-c3ccc(F)cc3)c(=O)n3n2CC(OC)C3)n1` (racemic) was run?
Answer: The pIC50 was 7.82.

Question: `COCC(C)Nc1nccc(-c2c(-c3ccc(F)cc3)c(=O)n3n2CC(OC)C3)n1` (single isomer, unassigned) was tested. Which pIC50 did it give?
Answer: The pIC50 was 7.70.

The compounds below were run on Rattus norvegicus (assay: Percent reduction in joint damage as compared to the control at 25 mg/Kg).
Assay type: functional
In short: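 Rat iodoacetate osteoarthritis model; groups of 15 animals dosed orally BID (~every 12 h) for 7 days at 25 mg/kg or vehicle (2.5 mL/kg). Sacrifice on day 22; left joint disarticulated, fixed in 10% formalin 24–48 h, tibial cartilage surface imaged by image analysis. Joint damage expressed as % reduction versus vehicle; significance at P < 0.05.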

Question: With `COC[C@H](C)Nc1nccc(-c2c(-c3ccc(F)cc3)c(=O)n3n2CC2(C3)OCCO2)n1` as the compound, how does the Reduction read?
Answer: Its Reduction is 17%.

Question: `C[C@H](Nc1nccc(-c2c(-c3ccc(F)cc3)c(=O)n3n2CC2(C3)OCCO2)n1)c1ccccc1` was tested. Which Reduction did it give?
Answer: Its Reduction is 27%.

Question: With `C[C@H](Nc1nccc(-c2c(-c3ccc(F)cc3)c(=O)n3n2CC2(C3)OCCO2)n1)C(C)(C)O` as the compound, how does the Reduction read?
Answer: Its Reduction is 18%.

Question: With `COCC(C)Nc1nccc(-c2c(-c3ccc(F)cc3)c(=O)n3n2CC(OC)C3)n1` (racemic) as the compound, how does the Reduction read?
Answer: The Reduction was 28%.
